Assay: Toxicity liver stage against HepG2, at 10uM
Assay type: cell-based
Design: test concentration 10 uM, cell line HepG2-A16-CD81EGFP
Conditions: human, HepG2-A16-CD81EGFP cells; read-out: INHIBITION
In short: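 Uninfected HepG2-A16-CD81EGFP cells, 3 × 10^3 per well, 1536-well, plated on prespotted compound at 10 μM final, parasite-free screening media added to match infected plates; puromycin 10 μM positive, DMSO 0.5% negative; run in parallel with 48 h PbLuc assay at 37 °C, 5% CO2; viability by CellTiter-Glo luminescence, normalized to controls.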

Compound | cytotoxicity at 10 µM [%]
CC1=Nc2c(c(=O)[nH]n2C2CCCC2)C(c2ccc(C(=O)O)cc2)S1 (centres undefined) | -10.4
CN(C)S(=O)(=O)N1CCC(Cn2cccn2)CC1 | -10.9
CC(C)n1cnc(C2CN(C)c3ccc(C(=O)NCC4CC4)cc32)n1 (centres undefined) | -2.19
CCS(=O)(=O)N1CCc2ccc(=O)n(CC3CC3)c2CC1 | 7.95
CN(Cc1ccccc1)CC1CC2(CO1)CN(Cc1nccs1)C2 (centres undefined) | 8.88
Cc1noc(C[C@@H]2COC[C@H]3CN(S(C)(=O)=O)C[C@@H]23)n1 | 12.2
Cc1cnc(N2CCOC3(CCCN(C(=O)C(C)C)C3)C2)nc1 (centres undefined) | 10.9
COCC1CC2(CCN(C(=O)C3CCSCC3)CC2)CO1 (centres undefined) | -8.93
CN(C)Cc1cc(=O)n2c(n1)CN(Cc1ccco1)CCC2 | 7.07
O=C1COC2(CCN(c3ncccn3)CC2)CN1c1ccsc1 | -0.31
COc1cc(N2CCc3ncnc(-c4cnn(C)c4)c3CC2)ncn1 | 8.46
CC(C)C(=O)N1CCN(S(=O)(=O)C2CC2)CC2(CC(=O)N(C)C2)C1 (centres undefined) | 8.4
Cc1ccc(N2CCC3(CCN(Cc4nccs4)CC3)CC2)nn1 | 10.6
O=C(c1c2c(NCC3CC3)ncnc2n2ccccc12)N1CCCC1 | 9.31
Fc1cccnc1N1CCOCC2(CCCNC2)C1 (centres undefined) | 3.44
Cn1cc(CN2CCc3ncn(C)c3C2COCc2cccnc2)cn1 (centres undefined) | 6.86
Cc1csc(CN2CC[C@H]3C[C@H](c4ccncn4)O[C@@H]3C2)n1 | -148
CCNC(=O)c1sccc1N(C)S(=O)(=O)c1ccc(Cl)cc1 | 10.8
Cc1cc(NC(=O)c2nn(C3CCS(=O)(=O)C3)c3c2CCCC3)no1 (centres undefined) | 3.85
O=C(NCCn1ccc(-c2ccncc2)n1)c1ccncc1 | -19.1
Cc1c(Cl)cccc1NCc1nc2n(n1)CCCCC2 | 10.6
CSc1nc2ccsc2c(=O)n1CC(=O)NC1CCCCC1 | 4.45

Compound | cytotoxicity at 10 µM [%]
c1ccc2c3c([nH]c2c1)C(c1nn[nH]n1)CCC3 (centres undefined) | -7.23
Cc1nc(C)n(CCC(=O)NCC2CCCOC2)n1 (centres undefined) | 4.3
Cc1nc(NC2CCCC2)cc(C2CCN2c2ncccn2)n1 (centres undefined) | -0.943
Cc1c[nH]c(C2CN(Cc3ccccc3C(=O)O)CCO2)n1 (centres undefined) | -0.822
CN1CCN(C(=O)CCCc2ccccc2)CC(O)(Cn2cccn2)C1 (centres undefined) | -1.93
COc1ccc2c(c1)C(=O)NC1(CC2)CCN(Cc2ccncc2)C1 (centres undefined) | 3.44
CC(C)n1nnc(CC(=O)NCC2(c3cccc(F)c3)CCCC2)n1 | 4.5
CC1CCc2nn(CCNC(=O)Cc3ccc(F)cc3)c(=O)cc2C1 (centres undefined) | 7.61
CN(C)c1cccc(C2CCN(C3COCC3O)CC2)n1 (centres undefined) | -13.9
CNc1nccnc1C1CN(Cc2ccc(OCC(=O)O)cc2)CCO1 (centres undefined) | -5.73
Cn1cc(CN2CCc3c(nc(-c4ccccn4)[nH]c3=O)C2)cn1 | -5.05
Cc1ccc(CC(=O)N(C)CC2(O)CCN(c3ccccn3)C2)s1 (centres undefined) | -10.4
CN(c1cccnc1N1CCCC1)S(=O)(=O)c1cnn(C)c1 | -4.28
CC(C)Cc1cc(C(=O)N2CCC(Cc3cnn(C)c3)C2)cc(O)n1 (centres undefined) | -2.1
CN(Cc1cc(F)cc2cccnc12)CC1CCN(CCO)CC1 | 1.9
Cc1noc(C(C)C)c1C(=O)N1CCC(n2cccn2)CC1 | -4.32
CC(C)c1ocnc1C(=O)Nc1cccc(Cn2ccccc2=O)c1 | 8.15
CCCOCCOC(=O)c1ccc2c(c1)[nH]c(=O)n2C | -16.4
CCCc1noc(CN2CCN(CCC(C)C)CC2)n1 | -1.48
CCNS(=O)(=O)c1ccc(C)c(C(=O)N(CCC#N)Cc2ccco2)c1 | 5.44
Cc1nc(CNC2CCCN(c3cccnn3)C2)no1 (centres undefined) | -5.55
COCCOCCNC(=O)c1cccc(Cn2nc(C)cc2C)c1 | 17.6

Compound | cytotoxicity at 10 µM [%]
CCC(NC(=O)Nc1ccc(OC)c(C)c1)c1ccncc1 (centres undefined) | -2.07
Cc1cc(C(=O)Nc2ccc(OC3CCOCC3)c(C)c2)[nH]n1 | -8.03
Cc1n[nH]c(C)c1C1CCCN1C(=O)c1cc(Br)c[nH]1 (centres undefined) | -4.08
NC(=O)c1cccc(CCNC(=O)N2Cc3ccccc3C2)c1 | -9.86
Cc1ncc2c(n1)CN(CCOCC(F)(F)F)CC2 | -0.598
CN(C)S(=O)(=O)CCCOc1cccc(-n2ccnc2)c1 | 14
CC(NCc1cnc(N2CCN(C)CC2)nc1)c1ccc(F)cc1 (centres undefined) | -5.26
O=C(NC1(c2cccc(F)c2)CCOCC1)c1ccccn1 | -12.3
COCCN(C)Cc1ccc(OC)c(OC(F)F)c1 | -5.5
CC(C)N(C)[C@@H]1CCN(S(C)(=O)=O)[C@H]1Cc1ccccc1 | 5.7
O=C(O)c1c(-c2ccncc2)ncc2c1CCN(Cc1ccco1)C2 | -3.6
COCC1CN(C(=O)CC2=CCCCC2)Cc2nnn(CC3CC3)c21 (centres undefined) | -116
O=C(c1cccs1)N1CC[C@H]2C[C@@H](c3nnc(C4CC4)o3)O[C@@H]2C1 | -109
O=C([C@H]1CN(Cc2nccs2)C[C@H]2OCC[C@@H]12)N1CCCC1 | -94.1
Cc1nnn2c1COCC(CNC(=O)c1ccc[nH]1)C2 (centres undefined) | 2.7
COCCO[C@H]1CCN(C(=O)C2CCOCC2)[C@H]1Cc1ccncc1 | 4.32
O=C(CC1CC1)N(Cc1cccnc1)CC1CCN(C2CCCC2)CC1 | 5.95
CNc1nc(C(=O)N2CCCn3nc(C(=O)N4CCCC4)cc3C2)cs1 | 4.57
COc1cc2c(cc1CNC(=O)C(C)n1ccnc1C(C)C)CCC2 (centres undefined) | 0.719
CCOCCC(=O)N1Cc2cnc(-c3ccccc3)nc2C1 | -6.88
CCN(CC)Cc1nc(Cc2cccc(C(F)(F)F)c2)no1 | 9.76
Cc1nc(N2C[C@@H](CN3CCCN(C)CC3)[C@@H](CO)C2)c2sccc2n1 | -8.64

Compound | cytotoxicity at 10 µM [%]
CSc1ccccc1C(=O)C1CCCN(Cc2cc(C(C)C)[nH]n2)C1 (centres undefined) | -4.01
CC(C)c1cc(C2CCCN2C(=O)c2cn3ccsc3n2)no1 (centres undefined) | -2.33
CCOCCc1nc(CCc2ccccc2)n[nH]1 | 10.3
CCC(=O)N1CCN(C(=O)c2ccc(COC)o2)[C@H]2CS(=O)(=O)C[C@H]21 | -10.9
Cc1cnc(-c2cccc(-c3ccn(CCCO)n3)c2)nc1N(C)C | -7.6
CC(=O)c1ccc(NC(=O)N(CCN(C)C)Cc2ccc(C)s2)cc1 | -16.5
CC(Cc1ccccn1)N(C)Cc1ccc2c(c1)CCO2 (centres undefined) | -0.0105
CCc1cc(NCc2cc(CC(C)C)on2)n2nccc2n1 | 3.59
O=C1CCC2(CCCO2)CCN1Cc1noc(C2CCCC2)n1 (centres undefined) | 4.24
COc1ccc(C)cc1C(C(=O)O)N1CCN(Cc2ccccn2)CC1 (centres undefined) | 4.4
Cc1ccc(-c2nc(CNC(C)CCO)[nH]c2-c2ccccn2)cc1 (centres undefined) | -6.78
O=C(CC[C@@H]1CCCN2CCCC[C@H]12)NCCc1cc(O)ncn1 | -1.91
Cc1nn(C)c(Oc2ccc(Cl)cc2)c1CN1CCOC(CN)C1 (centres undefined) | 8.85
Cc1ccc(-c2noc(CC[C@@H]3CCCN4CCCC[C@H]34)n2)nn1 | -4.56
CCn1c(C)nnc1SCCNc1nc(C)nc2c1cnn2C | 7.9
CSCCc1c(-c2ccccc2)ncn1CC(C)(C)N1CCCC1 | -47.8
CCC[C@H]1CN(CCS(C)(=O)=O)C[C@@H]1NC(=O)c1ccccn1 | 1.13
COCc1cc(NCCc2ccc(S(N)(=O)=O)cc2)n2nccc2n1 | 6.45
Cn1ccnc1CN1C[C@@H](CN2CCC(CO)CC2)[C@@H](CO)C1 | -15.5
CC(C)NC(=O)[C@@H]1C[C@H](N)CN1C(=O)c1cc2ccccc2[nH]c1=O | 10.3
O[C@H]1[C@H](n2cc(-c3ccccc3)nn2)c2ccccc2C12CCNCC2 | 7.62
Cc1noc(Cl)c1CCC(=O)N1CCN(c2ccccc2)CC1 | -1.37

Compound | cytotoxicity at 10 µM [%]
Cc1ccccc1C(C)N(C)Cc1nc2c(cnn2C)c(=O)[nH]1 (centres undefined) | -6.69
CNc1nc(CNC(=O)Nc2cccc(CSC)c2)cs1 | -3.01
O=C1CCCc2[nH]c(=O)c(C(=O)N(Cc3ccsc3)C3CC3)cc21 | -10.8
CC1CN(CC(=O)Nc2nccs2)CCN1Cc1nccn1C (centres undefined) | -15.4
c1ccc(Cc2noc(CN3CCCCC3Cn3cncn3)n2)cc1 (centres undefined) | -13.2
O=C(c1ccc(-n2cccn2)nc1)N1CCCC(n2cccn2)C1 (centres undefined) | -4.75
Cc1nc2ccccc2nc1CN1CCOC(Cn2cccn2)C1 (centres undefined) | 1.1
CS(=O)(=O)N1CCCN(C(=O)c2ccc(Cn3ccccc3=O)o2)CC1 | -3.41
Cc1nc2cc(C(=O)N3CCCC(n4cncn4)C3)ccc2n1C (centres undefined) | -8.26
CCC1CN(CCC(=O)N(C)C)CCN1CCOC (centres undefined) | -6.34
CCc1ccc(C(=O)O)cc1S(=O)(=O)Nc1ccc(F)c(C#N)c1 | -10.9
Cc1cc(-c2nccs2)nc(C2CCN(Cc3ccncc3)CC2)n1 | 8.6
CC(C)[C@H](N)C(=O)N1CCCC(C2=Nc3ccccc3S(=O)(=O)N2)C1 (some centres undefined) | 7.96
c1ccc(NCc2cn3c(n2)CN(Cc2cccs2)CC3)nc1 | 5.22
CC(C)NC(=O)[C@@H]1CN(Cc2ccc3c(c2)OCO3)C[C@H]2OCC[C@H]21 | 3.65
O=C(NC1CCCC1)C1(Cc2cc(C3CCOC3)no2)CCNCC1 (centres undefined) | -1.57
CCCN1CCC2(CC1)CN(C(=O)c1cccnc1)c1ccc(F)cc12 | -104
c1cnc(N2CCOCC3(CN(Cc4cc[nH]n4)CCO3)C2)nc1 (centres undefined) | 10
CCS(=O)(=O)N1CCC2(CCN(Cc3nccs3)CC2)CC1 | 7.13
O=C(N1CCCC1)N1C[C@@H]2CC[C@H]1CN(Cc1ccncc1)C2 | 4.63
O=c1[nH][nH]c2cn(-c3ccc(F)cc3)c(=O)n12 | -1.45

Reference: ChEMBL document CHEMBL4513216, “Probing the Open Global Health Chemical Diversity Library for Multistage-Active Starting Points for Next-Generation Antimalarials” (ACS Infect Dis, 2020)
